Assay results from ChEMBL document CHEMBL1144761, “Bioactive polybrominated diphenyl ethers from the marine sponge Dysidea sp” (J Nat Prod, 2008).
Calls of active or inactive are those of the source. The rule behind the calls is not given here.

Experiments:
MCF7 [1] = test: Antiproliferative activity against human MCF7 cells; assay type: functional, cell-based
Summary of the method: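 MCF-7 cells grown in IMEM with 5% FBS and penicillin/streptomycin at 37 °C, 5% CO2, plated in 96-well plates with compounds in DMSO at five concentrations. After 2 days, glutaraldehyde-fixed, crystal violet-stained, dye solubilised in Triton X-100, A560 minus A405 read. % growth relative to day-0 and DMSO wells; IC50 read graphically from dose–response curve, triplicate.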

MCF7 [2] = test: Cell cycle arrest in human MCF7 cells by accumulation at G1 phase at 10 uM by flow cytometry; assay type: functional, cell-based
Summary of the method: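 MCF-7 cells, 1 × 10^5 per well, held 2 days in serum-free, antibiotic-free, phenol red-free IMEM to induce G1 arrest. Compound or DMSO added 30 min before FBS to 5% final; serum-free wells as negative controls; U0126 50 µM comparator. After 24 h, cells fixed in ice-cold 80% ethanol, propidium iodide stained, phases measured by flow cytometry; n = 3.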

MCF7 [3] = test: Cytotoxicity against human MCF7 cells at >10 uM; assay type: functional, cell-based
Streptomyces [4] = test: Antibacterial activity against Streptomyces 85E assessed as clear zone at 20 ug/disk after 30 hrs by hyphae formation inhibition assay; assay type: functional; conditions: read-out: IZ
Summary of the method: (§1)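 Mycelial fragments spread on minimal medium ISP 4 agar to form a lawn; compound-impregnated 6 mm paper disks placed on surface; incubated 30 h at 30 °C. Zone diameter recorded as clear (growth and sporulation inhibited) or bald (substrate hyphae without aerial hyphae); >9 mm counted active. Stocks in DMSO or methanol; solvent negative control, surfactin positive control.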

Streptomyces [5] = test: Antibacterial activity against Streptomyces 85E assessed as clear zone at 10 ug/disk after 30 hrs by hyphae formation inhibition assay; assay type: functional; conditions: read-out: IZ; summary of the method: as §1
Streptomyces [6] = test: Antibacterial activity against Streptomyces 85E assessed as clear zone at 5 ug/disk after 30 hrs by hyphae formation inhibition assay; assay type: functional; conditions: read-out: IZ; summary of the method: as §1
Streptomyces [7] = test: Antibacterial activity against Streptomyces 85E assessed as clear zone at 2.5 ug/disk after 30 hrs by hyphae formation inhibition assay; assay type: functional; conditions: read-out: IZ; summary of the method: as §1
Streptomyces [8] = test: Antibacterial activity against Streptomyces 85E assessed as bald phenotype at 10 ug/disk after 30 hrs by hyphae formation inhibition assay; assay type: functional; conditions: read-out: IZ; summary of the method: as §1
Streptomyces [9] = test: Antibacterial activity against Streptomyces 85E assessed as bald phenotype at 5 ug/disk after 30 hrs by hyphae formation inhibition assay; assay type: functional; conditions: read-out: IZ; summary of the method: as §1
Streptomyces [10] = test: Antibacterial activity against Streptomyces 85E assessed as bald phenotype at 2.5 ug/disk after 30 hrs by hyphae formation inhibition assay; assay type: functional; conditions: read-out: IZ; summary of the method: as §1
Streptomyces [11] = test: Antibacterial activity against Streptomyces 85E assessed as bald phenotype at 20 ug/disk after 30 hrs by hyphae formation inhibition assay; assay type: functional; conditions: read-out: IZ; summary of the method: as §1

| Structure (SMILES) | IC50 (MCF7 [1]) [µM] | Activity (MCF7 [2]) | Activity (MCF7 [3]) | zone of inhibition at 20 µg/disc (Streptomyces [4]) [mm] | zone of inhibition at 10 µg/disc (Streptomyces [5]) [mm] | zone of inhibition at 5 µg/disc (Streptomyces [6]) [mm] | zone of inhibition at 2.5 µg/disc (Streptomyces [7]) [mm] | zone of inhibition at 10 µg/disc (Streptomyces [8]) [mm] | zone of inhibition at 5 µg/disc (Streptomyces [9]) [mm] | zone of inhibition at 2.5 µg/disc (Streptomyces [10]) [mm] | zone of inhibition at 20 µg/disc (Streptomyces [11]) [mm] |
| --- | --- | --- | --- | --- | --- | --- | --- | --- | --- | --- | --- |
| Oc1cc(Br)cc(Br)c1Oc1ccc(Br)cc1Br | 2.84 | Active | Active | 20 | 17 | 16 | 13 | – | – | – | – |
| Oc1c(Br)cc(Br)c(Br)c1Oc1ccc(Br)cc1Br | 8.73 | – | – | 12 | 12 | – | – | 2 | 15 | 13 | 3 |
| Oc1c(Br)c(Br)c(Br)c(Br)c1Oc1ccc(Br)cc1Br | 9.48 | – | – | 15 | 13 | – | – | – | 12 | 12 | – |
| COc1c(O)c(Oc2ccc(Br)cc2Br)c(Br)c(Br)c1Br | 8.69 | – | – | – | – | – | – | 12 | 11 | 10 | 12 |
| Oc1c(Oc2ccc(Br)cc2Br)ccc(Br)c1Br | 7.23 | – | – | 13 | – | – | – | 14 | 13 | 10 | – |
| Oc1c(Br)cc(Br)cc1Oc1ccc(Br)cc1Br | 8.9 | – | – | 13 | – | – | – | 13 | 12 | 10 | – |
| Oc1c(Br)c(Br)cc(Br)c1Oc1ccccc1Br | 6.96 | – | – | 20 | 18 | 13 | 12 | – | – | – | – |
| Oc1c(Br)ccc(Br)c1Oc1ccc(Br)cc1Br | 6.89 | – | – | 14 | 13 | – | – | – | 11 | 10 | – |
| Oc1c(Br)c(Br)cc(Br)c1Oc1ccc(Br)cc1Br | 7.52 | – | – | – | – | – | – | 13 | 11 | 10 | 14 |
